Legend:
SK-MEL-5 = assay: Evaluated for the inhibitory concentration required to cause growth inhibition of SK-MEL-5 melanoma cell line using the MTT Cytotoxicity Assay; assay type: functional, cell-based; details: Homo sapiens
In short: (§1)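 MTT microculture tetrazolium growth assay on human cell lines and normal fibroblasts. Cells seeded at 1000 cells/well, with compound added 24 h after plating. Cultures then incubated a further 6 days at 37 °C before MTT read-out of growth versus untreated cells.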

P388 [1] = assay: Evaluated in vivo for antineoplastic activity against P388 murine leukemia tumor […] after administering intra peritoneal injection at a dose of 200 mg/kg.; assay type: functional, Mus musculus
In short: (§2)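 P388 leukemia-bearing mice, run through the NCI Developmental Therapeutics Program. Compound given ip once daily on 5 consecutive days. Activity read out as % T/C.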

[2] = Evaluated in vivo for antineoplastic activity against LX-1 Lung small cell carcinoma tumor xenograft in nude mice after administering intra peritoneally 3 injections at a dose of 100 mg/kg; assay type: functional, Homo sapiens
In short: (§3)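 Nude mice bearing tumor xenografts, run through the NCI Developmental Therapeutics Program. Compound given ip as three injections at 4-day intervals for MX-1 mammary, LX-1 lung and LOX melanoma. Activity read out as % T/C.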

MX1 [3] = assay: Evaluated in vivo for antineoplastic activity against MX-1 mammary carcinoma tumor xenograft in nude mice after administering intra peritoneally 3 injections at a dose of 200 mg/kg; assay type: functional, Homo sapiens; in short: as §3
OVCAR-3 = assay: Evaluated for the inhibitory concentration required to cause growth inhibition of OVCAR-3 ovarian cell line using the MTT Cytotoxicity Assay; assay type: functional, cell-based; details: Homo sapiens; in short: as §1
A704 = assay: Evaluated for the inhibitory concentration required to cause growth inhibition of A704Rem- renal cell line using the MTT Cytotoxicity Assay; assay type: functional, cell-based; details: Homo sapiens; in short: as §1
NCI-H460 = assay: Evaluated for the inhibitory concentration required to cause growth inhibition of H460 cell line of lung using the Microculture Tetrazolium (MTT) Cytotoxicity Assay; assay type: functional, cell-based; details: Homo sapiens; in short: as §1
[4] = Evaluated in vivo for antineoplastic activity against LOX melanoma amelanotic tumor xenograft in nude mice after administering intra peritoneally 3 injections at a dose of 400 mg/kg; assay type: functional, Homo sapiens; in short: as §3
MCF7 = assay: Evaluated for the inhibitory concentration required to cause growth inhibition of MCF-7 breast cell line using the MTT Cytotoxicity Assay; assay type: functional, cell-based; details: Homo sapiens; in short: as §1
DOD-1 = assay: Evaluated for the inhibitory concentration required to cause growth inhibition of DOD-1 breast cell line using the MTT Cytotoxicity Assay; assay type: functional, cell-based; details: Homo sapiens; in short: as §1
TE-671 = assay: Evaluated for the inhibitory concentration required to cause growth inhibition of TE-671 cell line of central nervous system (CNS)using the MTT Cytotoxicity Assay; assay type: functional, cell-based; details: Homo sapiens; in short: as §1
[5] = test system: MAR BEL fibroblasts cell line; assay: Evaluated for the inhibitory concentration required to cause growth inhibition of MAR BEL fibroblasts cell line using the MTT Cytotoxicity Assay; assay type: functional, cell-based; details: Homo sapiens; in short: as §1
NCI-H125 = assay: Evaluated for the inhibitory concentration required to cause growth inhibition of H125 cell line of lung using the Microculture Tetrazolium (MTT) Cytotoxicity Assay; assay type: functional, cell-based; details: Homo sapiens; in short: as §1
[6] = Evaluated in vivo for antineoplastic activity against LOX melanoma amelanotic tumor xenograft in nude mice after administering intra peritoneally 3 injections at a dose of 100 mg/kg; assay type: functional, Homo sapiens; in short: as §3
NCI-H23 = assay: Evaluated for the inhibitory concentration required to cause growth inhibition of H23 cell line of lung using the Microculture Tetrazolium (MTT) Cytotoxicity Assay; assay type: functional, cell-based; details: Homo sapiens; in short: as §1
A673 = assay: Evaluated for the inhibitory concentration required to cause growth inhibition of A673Mer+ sarcoma cell line using the MTT Cytotoxicity Assay; assay type: functional, cell-based; details: Homo sapiens; in short: as §1
Malme-3M = assay: Evaluated for the inhibitory concentration required to cause growth inhibition of MALME-3M melanoma cell line using the MTT Cytotoxicity Assay; assay type: functional, cell-based; details: Homo sapiens; in short: as §1
A-427 = assay: Evaluated for the inhibitory concentration required to cause growth inhibition of A427Mer- cell line of lung using the MTT Cytotoxicity Assay; assay type: functional, cell-based; details: Homo sapiens; in short: as §1
[7] = Evaluated in vivo for antineoplastic activity against LX-1 Lung small cell carcinoma tumor xenograft in nude mice after administering intra peritoneally 3 injections at a dose of 200 mg/kg; assay type: functional, Homo sapiens; in short: as §3
MX1 [8] = assay: Evaluated in vivo for antineoplastic activity against MX-1 mammary carcinoma tumor xenograft in nude mice after administering intra peritoneally 3 injections at a dose of 100 mg/kg; assay type: functional, Homo sapiens; in short: as §3
OVCAR-4 = assay: Evaluated for the inhibitory concentration required to cause growth inhibition of OVCAR-4 ovarian cell line using the MTT Cytotoxicity Assay; assay type: functional, cell-based; details: Homo sapiens; in short: as §1
CCD 19Lu = assay: Evaluated for the inhibitory concentration required to cause growth inhibition of CCD-19Lu fibroblasts cell line using the MTT Cytotoxicity Assay; assay type: functional, cell-based; details: Homo sapiens; in short: as §1
[9] = Evaluated in vivo for antineoplastic activity against LOX melanoma amelanotic tumor xenograft in nude mice after administering intra peritoneally 3 injections at a dose of 200 mg/kg; assay type: functional, Homo sapiens; in short: as §3
A549 = assay: Evaluated for the inhibitory concentration required to cause growth inhibition of A549Rem- cell line of lung using the MTT Cytotoxicity Assay; assay type: functional, cell-based; details: Homo sapiens; in short: as §1
U-251 = assay: Evaluated for the inhibitory concentration required to cause growth inhibition of U251 cell line of central nervous system (CNS) using the MTT Cytotoxicity Assay; assay type: functional, cell-based; details: Homo sapiens
In short: (§4)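 MTT cell-growth assay in human cell lines: cells harvested and seeded at 1000 cells/well in 96-well plates. Compound added after 24 h, then cultures incubated a further 6 days at 37 °C. Growth measured with and without agent.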

WiDr = assay: Evaluated for the inhibitory concentration required to cause growth inhibition of WiDR colon cell line using the MTT Cytotoxicity Assay; assay type: functional, cell-based; details: Homo sapiens; in short: as §4
[10] = Evaluated in vivo for antineoplastic activity against LOX melanoma amelanotic tumor xenograft in nude mice after administering intra peritoneally 3 injections at a dose of 800 mg/kg; assay type: functional, Homo sapiens; in short: as §3
NCI-H322M = assay: Evaluated for the inhibitory concentration required to cause growth inhibition of H322M cell line of lung using the Microculture Tetrazolium (MTT) Cytotoxicity Assay; assay type: functional, cell-based; details: Homo sapiens; in short: as §1
NCI/ADR-RES = assay: Evaluated for the inhibitory concentration required to cause growth inhibition of MCF-7ADR breast cell line using the MTT Cytotoxicity Assay; assay type: functional, cell-based; details: Homo sapiens; in short: as §1
NCI-H522 (Homo sapiens) = assay: Evaluated for the inhibitory concentration required to cause growth inhibition of H522 cell line of lung using the Microculture Tetrazolium (MTT) Cytotoxicity Assay
A 172 = assay: Evaluated for the inhibitory concentration required to cause growth inhibition of A172Mer- cell line of central nervous system (CNS) using the MTT Cytotoxicity Assay; assay type: functional, cell-based; details: Homo sapiens; in short: as §1
HOS-TE85 = assay: Evaluated for the inhibitory concentration required to cause growth inhibition of TE85Mer+ sarcoma cell line using the MTT Cytotoxicity Assay; assay type: functional, cell-based; details: Homo sapiens; in short: as §1
LOX IMVI = assay: Evaluated for the inhibitory concentration required to cause growth inhibition of LOX melanoma cell line using the MTT Cytotoxicity Assay; assay type: functional, cell-based; details: Homo sapiens; in short: as §1
MX1 [11] = assay: Evaluated in vivo for antineoplastic activity against MX-1 mammary carcinoma tumor xenograft in nude mice after administering intra peritoneally 3 injections at a dose of 400 mg/kg; assay type: functional, Homo sapiens; in short: as §3
A498 = assay: Evaluated for the inhibitory concentration required to cause growth inhibition of A498Rem- renal cell line using the MTT Cytotoxicity Assay; assay type: functional, cell-based; details: Homo sapiens; in short: as §1
P388 [12] = assay: Evaluated in vivo for antineoplastic activity against P388 murine leukemia tumor […] after administering intra peritoneal injection at a dose of 50 mg/kg.; assay type: functional, Mus musculus; in short: as §2
P388 [13] = assay: Evaluated in vivo for antineoplastic activity against P388 murine leukemia tumor […] after administering intra peritoneal injection at a dose of 100 mg/kg.; assay type: functional, Mus musculus; in short: as §2
NCI-H358 = assay: Evaluated for the inhibitory concentration required to cause growth inhibition of H358M cell line of lung using the Microculture Tetrazolium (MTT) Cytotoxicity Assay; assay type: functional, cell-based; details: Homo sapiens; in short: as §1
RPMI-7951 = assay: Evaluated for the inhibitory concentration required to cause growth inhibition of RPMI7951 melanoma cell line using the MTT Cytotoxicity Assay; assay type: functional, cell-based; details: Homo sapiens; in short: as §1

## CNC(=O)N(C)/N=N\CCCl
SK-MEL-5
  IC50: 13 µM
P388 [1]
  T/C: 297%
[2]
  T/C: -19%
MX1 [3]
  T/C: 1%
OVCAR-3
  IC50: 20 µM
A704
  IC50: 35 µM
NCI-H460
  IC50: 60 µM
[4]
  T/C: 309%
MCF7
  IC50: 14 µM
DOD-1
  IC50: 21 µM
TE-671
  IC50: 55 µM
[5]
  IC50: 47 µM
NCI-H125
  IC50: 45 µM
[6]
  T/C: 201%
NCI-H23
  IC50: 18 µM
A673
  IC50: 35 µM
Malme-3M
  IC50: 28 µM
A-427
  IC50: 18 µM
[7]
  T/C: -66%
MX1 [8]
  T/C: 15%
OVCAR-4
  IC50: 20 µM
CCD 19Lu
  IC50: 60 µM
[9]
  T/C: 309%
A549
  IC50: 26 µM
U-251
  IC50: 30 µM
WiDr
  IC50: 14 µM
[10]
  T/C: 309%
NCI-H322M
  IC50: 37 µM
NCI/ADR-RES
  IC50: 17 µM
NCI-H522 (Homo sapiens)
  IC50: 13 µM
A 172
  IC50: 27 µM
HOS-TE85
  IC50: 26 µM
LOX IMVI
  IC50: 10 µM
MX1 [11]
  T/C: -76%
A498
  IC50: 20 µM
P388 [12]
  T/C: 175%
P388 [13]
  T/C: 196%
NCI-H358
  IC50: 60 µM
RPMI-7951
  IC50: 18 µM
